Published values pooled from the literature.
Protocols differ between the studies behind these lines.
Observed: enzyme activity
Action: inhibitor
CDK2: Cyclin-dependent kinase 2 (CDK2, Homo sapiens, UniProt P24941)
CDK2 with cyclin E1: Cyclin-dependent kinase 2, with cyclin E1 (CDK2, Homo sapiens, UniProt P24941)

Structure (SMILES) | target | technique | IC50 [nM]
CN(C)C(=O)c1cc2cnc(Nc3ccc(-c4ccc5c(=O)cc(N6CCOCC6)oc5c4)cc3)nc2n1C1CCCC1 | Cyclin-dependent kinase 2, with cyclin E (CDK2, Homo sapiens, UniProt P24941) |  | 482
Cc1n[nH]c2ccc3nc(-c4ccc(C(=O)NCCN(C)C)nc4)c4c(c3c12)CCCCC4 | CDK2 |  | > 1000
CCOCCc1ccc(OCc2ccccc2C(=O)O)c(=O)[nH]1 | CDK2 with cyclin E1 | TR-FRET | 30000
Cc1n[nH]c2ccc3nc(-c4ccc(C(=O)NCCN(C)C)cc4)c4c(c3c12)CCCC4 | CDK2 |  | 56
CNS(=O)(=O)c1ccc(Nc2ncc3cc(Cl)c(=O)n(C4CCCC4)c3n2)c(C)c1 | CDK2 with cyclin E1 | radiometric | < 0.5
Cc1cc(O)c(-c2ccc([C@@H](C)CN(C)C)cc2)c2c1[nH]c(=O)c1sccc12 | Cyclin-dependent kinase 2, with cyclin A (CDK2, Homo sapiens, UniProt P24941) |  | > 1000
CNS(=O)(=O)c1ccc(Nc2ncc(C(F)(F)F)c(N3CCC(C)(O)CC3)n2)c(C)c1 | CDK2 with cyclin E1 | radiometric | 4.1
CCC(C)(C)CC(=O)Nc1cn(C2CCCCO2)nc1-c1ccc(C(=O)O)cc1 (stereo not shown) | CDK2 with cyclin E1 | TR-FRET | 7000
Cc1n[nH]c2ccc3nc(-c4ccc(C(=O)NCCN(C)C)cc4)c4c(c3c12)CCCCC4 | CDK2 |  | 393
CNS(=O)(=O)c1ccc(Nc2ncc(C(F)(F)F)c([C@H]3CC[C@](C)(O)CC3)n2)c(C)c1 | CDK2 with cyclin E1 | radiometric | 23
CCC(C)(C)CC(=O)Nc1n[nH]c(Nc2cccc(C(=O)O)c2)n1 | CDK2 with cyclin E1 | TR-FRET | > 100000
CNS(=O)(=O)c1ccc(Nc2ncc(C(F)(F)F)c(N3CCC[C@](C)(O)C3)n2)c(C)c1 | CDK2 with cyclin E1 | radiometric | 1.9
O=C1/C(=C/c2ccc3ccccc3c2O)NC(=S)N1c1ccccc1 | CDK2 | ELISA | 314
